Compound activity (PubChem BioAssay)
FLuc act counter: firefly luciferase counter-screen for stimulation assays; ATPlite luciferase biochemical, luminescence, 10 min; 0 = ATP-free wells, 1 = DMSO control; 200,000 tested, under 10 active; P08659; activation factor at 10 µM;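 active means luciferase activation factor, scaled between plate controls, of at least 2 with compound at 10 µM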
Target sequence (P08659 whole entry, looked up): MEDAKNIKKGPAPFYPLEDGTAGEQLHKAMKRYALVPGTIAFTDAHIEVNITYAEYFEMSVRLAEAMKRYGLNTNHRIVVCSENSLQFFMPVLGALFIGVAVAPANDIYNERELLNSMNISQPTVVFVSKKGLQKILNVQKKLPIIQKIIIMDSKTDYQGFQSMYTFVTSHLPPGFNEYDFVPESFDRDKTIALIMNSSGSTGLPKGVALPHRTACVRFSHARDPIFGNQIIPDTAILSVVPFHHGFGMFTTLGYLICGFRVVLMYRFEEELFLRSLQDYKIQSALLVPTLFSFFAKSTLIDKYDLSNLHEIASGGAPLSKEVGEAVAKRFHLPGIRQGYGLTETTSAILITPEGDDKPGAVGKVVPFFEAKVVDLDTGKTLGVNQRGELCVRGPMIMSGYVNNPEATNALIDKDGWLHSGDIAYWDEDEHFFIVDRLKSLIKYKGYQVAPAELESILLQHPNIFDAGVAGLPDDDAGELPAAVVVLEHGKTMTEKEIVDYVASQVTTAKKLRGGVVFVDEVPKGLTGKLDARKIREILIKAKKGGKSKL
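System: luciferase plus luciferin reagent, cell-free; medium: PBS as buffer for the ATP substrate; dosing: test compounds dosed from 2 mM stocks in 100% DMSO; timing: 10 min post-reagent at room temperature; measured by: luminescence measurement of luciferase light output; evaluation: luciferase activation, seen as luminescence increase over controls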
FLuc inhib CS: Photinus pyralis luciferase inhibition counter-screen. ATPLite firefly luciferase biochemical luminescence, 10 min. inhibition, % at 10 µM. AID 1006. 200,000 tested, 1.5% active. P08659;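 active means inhibition above about 50% when tested at 10 µM, limit read from the data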
PPC-1+TRAIL kill: PPC-1 cancer cell killing with TRAIL present | PPC-1 cells + TRAIL, ATPLite viability luminescence | cell killing (% activity), % at 4 µM or 5 µM | 220,000 tested, 0.41% active;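 active means cell killing above 50% in the first pass at 4 µM, then a duplicate retest at 5 µM averaging 50% or more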;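 further: plate controls were cells with TRAIL plus DMSO for no effect and medium-only wells lacking cells for full effect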
TRAIL sens C8: caspase-8 TRAIL sensitization. 360,000 tested, 1% active. inhibition (viability loss, TRAIL sensitization), % at 10 µM. NB7+C8 cells + TRAIL, ATPlite viability luminescence;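 active means compounds causing at least 50% loss of cell viability in the single-dose screen, relative to plate controls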
Numbers without * were called inactive; nt = not tested or not shown. The list is not random: actives were taken first. Their share in the collection is about 1.5%.

SMILES | FLuc act counter | FLuc inhib CS | PPC-1+TRAIL kill | TRAIL sens C8
CC1Sc2ccc(S(=O)(=O)N3CCN(c4cccc(Cl)c4)CC3)cc2NC1=O (centres undefined) | nt | nt | nt | -3
O=C(Nc1ccc2c(c1)CCC2)c1cc2ccccc2o1 | 0.5 | 54* | -6 | 29
COc1ccc(/C=N/OC(=O)Nc2ccccc2OC)cc1 | 0.2 | 84* | 29 | 52*
CCCn1nc(NC(=O)c2ccco2)c2cc3cc(C)ccc3nc21 | nt | nt | 25 | 3
COc1cc(/C=C/c2nc3ccccc3c(=O)[nH]2)cc(Cl)c1O | nt | nt | nt | -1
c1ccc2oc(-c3csc(N4CCOCC4)n3)cc2c1 | 0.1 | 86* | -2 | 53*
CCOc1cccc(-c2nc3cc(C)ccc3o2)c1 | 0.3 | 68* | -2 | 14
COc1ccc(-c2cc(C(=O)OCC(=O)c3c(N)n(C)c(=O)n(C)c3=O)c3ccccc3n2)cc1 | 0.9 | 14 | 20 | 16
Cc1ccc2nc(-c3ccc(NC(=O)COC(=O)c4ccc([N+](=O)[O-])o4)cc3)sc2c1 | 0.5 | 47 | 51* | 71*
NC(=S)n1[nH]c(-c2ccc([N+](=O)[O-])cc2)c(N=Nc2ccccc2[N+](=O)[O-])c1=O | 1.1 | -8 | 13 | 4
O=C(C#Cc1ccccc1)c1ccc([N+](=O)[O-])cc1 | 1 | -5 | -16 | 20
COc1ccc2[nH]c(-c3ccc(C)cc3)cc(=O)c2c1 | 0.1 | 93* | 73* | 85*
O=C1NC(=S)N/C1=C\c1ccc(N2CCOCC2)cc1 | 0.2 | 78* | 38 | 9
Nc1ccc(C=C2C=Cc3ccccc32)cc1 | nt | nt | nt | 9
O=C(CSc1nc(=O)n(CCN2CCOCC2)c2c1CCC2)Nc1ccc(OC(F)(F)F)cc1 | nt | nt | nt | 8
CCc1ccc(NC(=O)COC(=O)CCC2CCCC2)cc1 | nt | nt | nt | 4
Cc1ccc(-c2nc3[nH]c(=O)cc(NC(=O)c4cccs4)n3n2)cc1 | nt | nt | 5 | 20
Nc1nc(-c2ccccn2)nc(N)c1Cc1ccccc1F | 0.4 | 57* | 0 | 29
CC1=NN(c2ccccc2)C(=O)/C1=C\c1cc(C)n(-c2ccccc2)c1C | 0.4 | 63* | 12 | 25
COc1ccc(C)cc1S(=O)(=O)N1CCCC(C(=O)NCc2ccccn2)C1 (centres undefined) | nt | nt | nt | 4
COc1ccc(C#Cc2ccc3c(c2)c(=O)c2ccccc2n3C)cc1 | nt | nt | nt | 0
CC1(C)N=C(N)N=C(N)N1c1ccc(OCCCOc2ccccc2)c(Cl)c1 | nt | nt | 41 | 71*
Cc1ccc(C(=O)N2CCN(c3ncc(C(F)(F)F)cc3Cl)CC2)s1 | nt | nt | nt | 5
COc1ccc(C(=O)Nc2cccnc2)cc1 | 0.9 | 5 | 26 | 4
Cc1ccc(/C(N)=N/OC(=O)c2ccco2)cc1 | 0.4 | 60* | -7 | 39
SMILES | FLuc act counter | FLuc inhib CS | PPC-1+TRAIL kill | TRAIL sens C8
CCc1ccc(NC(=O)c2cc(C)on2)cc1 | 0.4 | 61* | 17 | 26
O=C(Nc1ccc(-c2nnn(CC(=O)N3CCN(C(=O)c4ccco4)CC3)n2)cc1)c1ccccc1F | 0.4 | 56* | 14 | nt
CCOC(=O)N1CCN(C(=O)CSc2ccc(-c3ccc(OC)c(OC)c3)nn2)CC1 | 0.7 | 28 | 14 | 9
COC(=O)c1ccc(-c2nc3cc(Cl)c(N)cc3s2)cc1 | 0.2 | 85* | 33 | 83*
Cc1cc(C)n(-c2ccc(C(=O)Nc3ccccn3)cc2)n1 | 0.3 | 65* | -17 | 49
CCC(C)C(NC(N)=O)C(=O)Nc1ccc(C(=O)OC)cc1 (centres undefined) | 1.1 | -6 | 35 | -4
O=C(O)Cc1c[nH]c2ccccc12 | nt | nt | nt | -5
C#CCN(C[C@@H]1[C@@H](OC(=O)NCC2CCCCC2)[C@@H](OC(=O)NCC2CCCCC2)Cn2c(=O)ccc(=O)n21)S(=O)(=O)c1ccc(C)cc1 | nt | nt | nt | 93*
COc1ccc(CC(=O)OCC(=O)c2ccc(F)cc2)cc1 | nt | nt | nt | -11
O=C(Nc1ccc(F)cc1)c1csc(Cc2ccccc2)n1 | 0.5 | 53* | 13 | 8
Cc1sc2nc(C)n(/N=C/N(C)C)c(=O)c2c1C | nt | nt | 8 | -16
COc1ccc(C(=O)c2c(C(F)(F)F)oc3c2C(=O)c2ccccc2C3=O)cc1 | 1 | 1 | 21 | 98*
COc1ccc(-c2cc(C(F)(F)F)nc(NCc3cccs3)n2)cc1 | 1.1 | -5 | 2 | 16
O=C(/C=C/c1ccco1)Oc1cc(Br)cc(/C=N/NC(=O)c2ccccc2O)c1 | 1 | 0 | 52* | 44
CC1CCC(NC(=O)C2CC(O)CN2S(=O)(=O)c2ccc([N+](=O)[O-])cc2)CC1 (centres undefined) | nt | nt | nt | -3
Cc1cc(NC(=O)c2ccc(Cl)cc2)no1 | 0.4 | 59* | 20 | 41
O=C(Nc1nncs1)C1COc2ccccc2O1 (centres undefined) | 1 | -1 | 12 | 2
CCOC(=O)CN1C(=O)SC(CC(=O)Nc2nccs2)C1=O (centres undefined) | 1 | -3 | 11 | 60*
COc1ccccc1NC(=O)/C=C/c1ccc2c(c1)OCO2 | 0.4 | 61* | 10 | 20
COc1ccc(C(=O)COC(=O)c2cccs2)cc1 | nt | nt | nt | -4
CCOC(=O)COc1ccc(-c2nnc(-c3ccccc3)o2)cc1 | 0.8 | 15 | 32 | 49*
O=C(Nc1ccc(NC(=O)C2CC2)cc1)c1ccco1 | nt | nt | nt | 55*
CCCCn1c(=S)[nH]c2c(oc3ccc(Cl)cc32)c1=O | 1 | -2 | -9 | nt
COc1c(Cl)cc(-c2noc(C)c2C(=O)NCc2ccc3c(c2)OCO3)cc1Cl | 1 | -2 | 0 | -9
CCCn1c(O)c(/C=C2\C=NN=C2c2ccccc2)sc1=S | 1 | -4 | -1 | 76*
SMILES | FLuc act counter | FLuc inhib CS | PPC-1+TRAIL kill | TRAIL sens C8
COc1cc(C(=O)N=c2sc3ccccc3n2C)cc(OC)c1OC | 1 | -4 | 14 | 1
O=C(Nc1ccc(N2CCCCC2)cc1)c1ccc2c(c1)OCCO2 | 0.4 | 65* | 38 | 36
C/C(Cn1nnc([N+](=O)[O-])n1)=N\NC(=O)c1ccccc1O | nt | nt | 7 | 59*
CC(C)COc1ccc(/C=C2/Sc3ccccc3C2=O)cc1 | 0.4 | 57* | 9 | 23
O=C(NC1CCCCC1)C(c1cccnc1)N(C(=O)CCl)c1ccccc1Cl (centres undefined) | 1.1 | -10 | 0 | 15
CCOc1ccc(Cl)cc1Nc1nc(NCCO)nc(N2CCCC2)n1 | nt | nt | nt | -1
CC(=O)N1CCN(C2=NC(=O)C(=C3CCCCC3)S2)CC1 | 1.1 | -6 | 5 | 16
COc1ccc(NC(=O)c2nc(S(=O)(=O)Cc3cccc(C)c3)ncc2Cl)c(OC)c1 | nt | nt | nt | 52*
Clc1ccc(/C=N/Nc2ccccn2)cc1 | 0.9 | 9 | 10 | 14
C[C@H](CO)N1C[C@H](C)[C@@H](CN(C)Cc2ccccc2)Oc2c(NS(=O)(=O)c3ccc(F)cc3)cccc2C1=O | nt | nt | nt | -1
Cc1cccc(Nc2nc(N)nc(CN3CCC(C(N)=O)CC3)n2)c1C | 1 | -2 | 16 | 3
CCOC(=O)c1sc(NC(=O)c2cc3ccccc3o2)nc1C | 0.5 | 52* | 18 | 33
Cc1ccc(N/N=C(\C#N)C(=N)N2CCCCC2)cc1 | nt | nt | 28 | 14
NS(=O)(=O)c1ccc(NC(=O)CSc2nnc(COc3ccccc3Cl)n2C2CC2)cc1 | 1.1 | -9 | 16 | -6
CS/C(N)=N/N=C/c1cc(C)ccc1O | nt | nt | 39 | 64*
O=c1cc(-c2ccc(O)c(O)c2)oc2c(C3O[C@H](CO)[C@@H](O)[C@H](O)[C@H]3O)c(O)cc(O)c12 (some centres undefined) | 1 | -5 | 16 | 6
Cc1cc(C)c2sc(N(CCCN(C)C)C(=O)c3ccc(S(=O)(=O)N(C)C4CCCCC4)cc3)nc2c1 | nt | nt | nt | 76*
